Assay results from ChEMBL document CHEMBL1131206, “Synthesis, anticonvulsant activity, and structure-activity relationships of sodium channel blocking 3-aminopyrroles” (J Med Chem, 1998).

Legend:
Mus musculus [1] = test: Anticonvulsant activity was measured by maximal electroshock seizure test in mice by ip administration at 100 mg/kg dose; type: functional; details: route intraperitoneal
How it was run: (§1)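 Male albino CF No. 1 mice (18–25 g) were dosed ip and tested by maximal electroshock at the previously determined time of peak effect. Groups of at least eight mice received various doses until at least two points fell between 0% and 100% protection. ED50 and its 95% confidence interval were calculated. Single-dose entries give protection percentage at the indicated dose.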

Rattus norvegicus [2] = test: Minimal motor impairment activity by Rotarod test in rat following p.o. administration.; type: functional; details: po
How it was run: (§2)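 Minimal motor impairment in male Sprague–Dawley rats (100 g) after oral dosing was judged at the time of peak effect. The criterion was overt ataxia, abnormal gait and stance, and/or loss of placing response and muscle tone. Groups had at least eight rats across various doses, and the median impairing dose with its 95% confidence interval was calculated.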

Rattus norvegicus [3] = test: Anticonvulsant activity was measured by maximal electroshock seizure test in rat by po administration at 50 mg/kg dose; type: functional
How it was run: (§3)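 Maximal electroshock test in male albino Sprague–Dawley rats (100 g) after oral dosing, run at the previously determined time of peak effect. At least eight rats per group received various doses until at least two points lay between 0% and 100% protection. ED50 with 95% confidence interval was calculated. Single-dose entries report percent protection at that dose.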

[4] = Partition coefficient (logP); type: physicochemical; details: octanol/water
Mus musculus [5] = test: Minimal motor impairment activity by Rotarod test in mice following i.p. administration.; type: functional; details: ip
How it was run: (§4)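 Rotorod neurotoxicity test in male albino CF No. 1 mice dosed ip, run at the time of peak effect. Impairment was defined as failure to keep equilibrium for 60 s in each of three trials on the rotating rod. With groups of at least eight mice across various doses, the median motor-impairing dose and its 95% confidence interval were calculated.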

Mus musculus [6] = test: Anticonvulsant activity was measured by maximal electroshock seizure test in mice by ip administration; type: functional; how it was run: as §1
Rattus norvegicus [7] = test: Anticonvulsant activity was measured by maximal electroshock seizure test in rat by po administration; type: functional; how it was run: as §3
Rattus norvegicus [8] = test: Anticonvulsant activity in corneal kindled rats was determined when 25 mg/kg was administered orally; type: functional; details: route oral
How it was run: (§5)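 Corneally kindled male Sprague–Dawley rats (100 g), stimulated daily via corneal electrodes (8 mA, 60 Hz, 4 s) until 10 consecutive stage 5 seizures. Drug was dosed orally at 0.04 mL/10 g body weight. Seizure severity was scored after dosing, with abolition of the generalized stage 4/5 seizure (clonus, rearing and falling) as the endpoint.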

Rattus norvegicus [9] = test: Anticonvulsant activity in corneal kindled rats was determined when 50 mg/kg was administered orally; type: functional; details: route oral; how it was run: as §5
Rattus norvegicus [10] = test: Anticonvulsant activity in corneal kindled rats was determined when 75 mg/kg was administered orally; type: functional; details: route oral; how it was run: as §5
Rattus norvegicus [11] = test: Anticonvulsant activity in corneal kindled rats was determined when 100 mg/kg was administered orally; type: functional; details: route oral; how it was run: as §5
Rattus norvegicus [12] = test: Anticonvulsant activity was measured by maximal electroshock seizure test in rat by po administration at 25 mg/kg; type: functional; how it was run: as §3
Mus musculus [13] = test: Minimal motor impairment activity of the compound was measured by Rotarod test in mice by ip administration; No effective response; type: functional, organism-based; how it was run: as §4
Rattus norvegicus [14] = test: Minimal motor impairment activity of the compound was measured by […] in rat by po administration; No effective response; type: functional, organism-based; how it was run: as §2
Rattus norvegicus [15] = test: Anticonvulsant activity was measured by maximal electroshock seizure test in rat by po administration; No effective response; type: functional, organism-based; how it was run: as §3
Mus musculus [16] = test: Anticonvulsant activity was measured by maximal electroshock seizure test in mice by ip administration; No effective response; type: functional, organism-based; how it was run: as §1
Mus musculus [17] = test: Anticonvulsant activity was measured by maximal electroshock seizure test in mice by ip administration at 30 mg/kg; type: functional; details: route intraperitoneal; how it was run: as §1
Rattus norvegicus [18] = test: Anticonvulsant activity was measured by maximal electroshock seizure test in rat by po administration at 50 mg/kg; type: functional; how it was run: as §3
Mus musculus [19] = test: Minimal motor impairment activity was measured by Rotarod test in mice by ip administration; type: functional; how it was run: as §4
Mus musculus [20] = test: Anticonvulsant activity was measured by maximal electroshock seizure test in mice by ip administration at 100 mg/kg; type: functional; details: route intraperitoneal; how it was run: as §1
Rattus norvegicus [21] = test: Minimal motor impairment activity was measured by Rotarod test in rat by po administration; type: functional; how it was run: as §2
Rattus norvegicus [22] = test: Anticonvulsant activity in corneal kindled rats was determined when 40 mg/kg was administered orally; type: functional; details: route oral
How it was run: (§6)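 Male Sprague–Dawley rats were kindled by daily corneal stimulation (8 mA, 60 Hz, 4 s) until they reached 10 consecutive stage 5 seizures (rearing and falling with clonus). The drug was then given orally, and seizure score was recorded as mean ± variation. Abolition of the generalized stage 4–5 seizure served as the endpoint.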

Rattus norvegicus [23] = test: Anticonvulsant activity in corneal kindled rats was determined when 80 mg/kg was administered orally; type: functional; details: route oral; how it was run: as §6
Rattus norvegicus [24] = test: Anticonvulsant activity in corneal kindled rats was determined when 10 mg/kg was administered orally; type: functional; details: route oral; how it was run: as §6
Rattus norvegicus [25] = test: Anticonvulsant activity in corneal kindled rats was determined when 20 mg/kg was administered orally; type: functional; details: route oral; how it was run: as §6
Rattus norvegicus [26] = test: Anticonvulsant activity was measured by maximal electroshock seizure test in rat by po administration at 30 mg/kg; type: functional; how it was run: as §3
Mus musculus [27] = test: Anticonvulsant activity (ED50) was measured by maximal electroshock seizure test in mice by ip administration; No effective response; type: functional, organism-based; how it was run: as §1
Rattus norvegicus [28] = test: Anticonvulsant activity (ED50) was measured by maximal electroshock seizure test in rat by po administration; No effective response; type: functional, organism-based; how it was run: as §3

SMILES | logP [4] | ED50 (Rattus norvegicus [2]) [mg/kg] | ED50 (Mus musculus [5]) [mg/kg] | ED50 (Mus musculus [6]) [mg/kg] | also measured
COC(=O)c1[nH]cc(-c2ccc(Br)cc2)c1N1CCOCC1 | 3.8 | > 500 | 166 | 27.8 | ED50 (Rattus norvegicus [7]): 2.5 mg/kg; Seizure score (Rattus norvegicus [8]): 4.3; Seizure score (Rattus norvegicus [9]): 3.7; Seizure score (Rattus norvegicus [10]): 1.7; Seizure score (Rattus norvegicus [11]): 1.9
COC(=O)c1[nH]cc(-c2ccc(Cl)cc2)c1N1CCN(c2ccccc2)CC1 | 4.4 | > 500 | > 500 | 175 | ED50 (Rattus norvegicus [7]): 12.5 mg/kg
CCN1C(=O)c2c(N3CCOCC3)c(-c3ccc(Cl)cc3)cn2C1=O |  |  |  |  | ED50 (Mus musculus [13]): No effective response; ED50 (Rattus norvegicus [14]): No effective response; ED50 (Rattus norvegicus [15]): No effective response; ED50 (Mus musculus [16]): No effective response
COC(=O)c1c(N2CCOCC2)c(-c2ccc(Cl)cc2)cn1C(=O)N1CCOCC1 | 3.1 |  |  |  | 
COC(=O)c1[nH]cc(-c2ccc(Cl)cc2)c1N(C)CCN(C)C | 3.3 | > 50 | < 30 |  | Protection (Mus musculus [17]): 100%; Protection (Rattus norvegicus [18]): 100%
COC(=O)c1c(N2CCOCC2)c(-c2ccc(Cl)cc2)cn1C(=O)c1ccccc1 | 5.5 | > 500 | 175 | 43.7 | ED50 (Rattus norvegicus [7]): 14 mg/kg
Clc1ccc(-c2cnoc2N2CCOCC2)cc1 |  |  |  |  | ED50 (Mus musculus [13]): No effective response; ED50 (Rattus norvegicus [14]): No effective response; ED50 (Rattus norvegicus [15]): No effective response; ED50 (Mus musculus [16]): No effective response
COC(=O)c1[nH]cc(-c2cccc(Br)c2)c1N1CCOCC1 |  |  |  |  | ED50 (Mus musculus [19]): > 300 mg/kg; Protection (Mus musculus [20]): 100%; ED50 (Rattus norvegicus [21]): > 50 mg/kg; Protection (Rattus norvegicus [18]): 75%
COC(=O)CCc1c(N2CCOCC2)c(-c2ccc(Cl)cc2)cn1C |  |  |  |  | ED50 (Mus musculus [13]): No effective response; ED50 (Rattus norvegicus [14]): No effective response; ED50 (Rattus norvegicus [15]): No effective response; ED50 (Mus musculus [16]): No effective response
CC(C)COC(=O)c1[nH]cc(-c2ccc(Cl)cc2)c1N1CCOCC1 |  |  |  |  | ED50 (Mus musculus [13]): No effective response; ED50 (Rattus norvegicus [14]): No effective response; ED50 (Rattus norvegicus [15]): No effective response; ED50 (Mus musculus [16]): No effective response
CC(=O)c1[nH]cc(-c2ccc(Cl)cc2)c1N1CCOCC1 |  | > 100 | 335 | 72.6 | ED50 (Rattus norvegicus [7]): 10.6 mg/kg
NC(=O)N1c2ccccc2C=Cc2ccccc21 [CARBAMAZEPINE] |  | 361 | 47.8 | 9.9 | ED50 (Rattus norvegicus [7]): 11.9 mg/kg; Seizure score (Rattus norvegicus [22]): 3.8; Seizure score (Rattus norvegicus [23]): 2; Seizure score (Rattus norvegicus [24]): 4.8; Seizure score (Rattus norvegicus [25]): 4.5
Cn1cc(-c2ccc(Cl)cc2)c(N2CCOCC2)c1 | 4.2 |  |  |  | 
Cn1cc(-c2ccc(Cl)cc2)c(N2CCOCC2)c1C(=O)O | 2.3 |  |  |  | 
Clc1ccc(-c2c[nH]nc2N2CCOCC2)cc1 |  | > 50 | 300 | 47 | Protection (Rattus norvegicus [18]): 100%
CCOC(=O)c1[nH]cc(-c2ccc(Cl)cc2)c1N1CCN(C)CC1 |  | < 25 | < 25 |  | Protection (Mus musculus [17]): 100%; Protection (Rattus norvegicus [26]): 100%
Clc1ccc(-c2c[nH]cc2N2CCOCC2)cc1 | 3.2 | > 200 | 115 | 62.1 | ED50 (Rattus norvegicus [7]): 17.7 mg/kg
CCS(=O)(=O)n1cc(-c2ccc(Cl)cc2)c(N2CCOCC2)c1C(=O)OC | 4.2 |  |  |  | ED50 (Mus musculus [13]): No effective response; ED50 (Mus musculus [27]): No effective response; ED50 (Rattus norvegicus [14]): No effective response; ED50 (Rattus norvegicus [28]): No effective response

Second part, led by results:

logP [4] | SMILES | ED50 (Rattus norvegicus [2]) [mg/kg] | ED50 (Mus musculus [5]) [mg/kg] | ED50 (Mus musculus [6]) [mg/kg] | also measured
3.5 | N#Cc1[nH]cc(-c2ccc(Cl)cc2)c1N1CCOCC1 | > 50 | > 300 |  | Protection (Mus musculus [1]): 30%; Protection (Rattus norvegicus [3]): 100%
3.7 | C=CCNC(=O)c1[nH]cc(-c2ccc(Cl)cc2)c1N1CCOCC1 |  |  |  | 
1.8 | O=C(O)c1[nH]cc(-c2ccc(Cl)cc2)c1N1CCOCC1 | > 25 | > 300 |  | Protection (Rattus norvegicus [12]): 75%
3.5 | COC(=O)c1c(N2CCOCC2)c(-c2ccc(Cl)cc2)cn1C(C)=O | > 250 | 35.4 | 33.1 | ED50 (Rattus norvegicus [7]): 13.6 mg/kg
3.1 | CN(C)C(=O)c1[nH]cc(-c2ccc(Cl)cc2)c1N1CCOCC1 |  |  |  | 
3.3 | COCCNC(=O)c1[nH]cc(-c2ccc(Cl)cc2)c1N1CCOCC1 |  |  |  | 
3.5 | COC(=O)c1[nH]cc(-c2ccc(Cl)cc2)c1N1CCOCC1 | > 500 | 56.4 | 58.1 | ED50 (Rattus norvegicus [7]): 11.4 mg/kg
3.9 | CCOC(=O)c1[nH]cc(-c2ccc(Cl)cc2)c1N1CCOCC1 | > 500 | 158 | 49.9 | ED50 (Rattus norvegicus [7]): 7.9 mg/kg
2.4 | NC(=O)c1[nH]cc(-c2ccc(Cl)cc2)c1N1CCOCC1 | > 50 | > 500 | 65 | 
4.2 | CCCNC(=O)c1[nH]cc(-c2ccc(Cl)cc2)c1N1CCOCC1 |  |  |  | 
2.8 | COC(=O)c1[nH]cc(-c2ccccc2C)c1N1CCOCC1 | > 50 | > 100 |  | Protection (Mus musculus [20]): 60%; Protection (Rattus norvegicus [18]): 50%
3.3 | CN1CCN(C(=O)c2[nH]cc(-c3ccc(Cl)cc3)c2N2CCOCC2)CC1 | > 50 | > 300 |  | ED50 (Mus musculus [27]): No effective response; Protection (Rattus norvegicus [18]): 50%
3.1 | O=C(c1[nH]cc(-c2ccc(Cl)cc2)c1N1CCOCC1)N1CCOCC1 |  |  |  | 
